Results: ChEMBL document CHEMBL3612031, “Incorporation of a Michael acceptor enhances the antitumor activity of triterpenoic acids” (Eur J Med Chem, 2015)
The source made the active and inactive calls. No cut-off for these calls is given here.

Legend:
Assay type in all cases: functional, cell-based
HT-29 = experiment: Cytotoxicity against human HT-29 cells assessed as cell survival after 96 hrs by SRB assay; settings: for EC50: HT-29, 96 h
Procedure, shortened: (§1)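 Monolayers kept in RPMI 1640 with 10 % heat-inactivated FBS and penicillin/streptomycin, 37 °C, 5 % CO2. Exponentially growing cells seeded day 0 at densities avoiding confluence. After 24 h, serial dilutions 0-100 µM for 96 h, DMSO or DMF ≤0.5 % final. Fixed with 10 % TCA at 4 °C, stained 0.4 % SRB ~20 min, washed with 1 % acetic acid, dye dissolved in 10 mM Tris base, A570 read. Survival taken relative to untreated controls. EC50 fitted by two-parameter Hill equation, mean of three independent experiments each run in triplicate.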

A549 = experiment: Cytotoxicity against human A549 cells assessed as cell survival after 96 hrs by SRB assay; settings: for EC50: A549, 96 h; procedure, shortened: as §1
MCF7 [1] = experiment: Cytotoxicity against human MCF7 cells assessed as cell survival after 96 hrs by SRB assay; settings: for EC50: MCF7, 96 h; procedure, shortened: as §1
518A2 = experiment: (§2) Cytotoxicity against human 518A2 cells assessed as cell survival after 96 hrs by SRB assay; procedure, shortened: as §1
8505C = experiment: Cytotoxicity against human 8505C cells assessed as cell survival after 96 hrs by SRB assay; procedure, shortened: as §1
[2] = as §2; settings: 518A2, 96 h; procedure, shortened: as §1
MCF7 [3] = experiment: Cytotoxicity against human MCF7 cells assessed as inhibition of cell proliferation after 3 days by radioactive thymidine incorporation assay; settings: MCF7, 72 h

Structure (SMILES)	Activity (HT-29)	Activity (A549)	Activity (MCF7 [1])	Activity (518A2)	Activity (8505C)	EC50 (HT-29)	EC50 (A549)	EC50 (MCF7 [1])	EC50 [2]	EC50 (8505C)	EC50 (MCF7 [3])
COC(=O)[C@]12CCC(C)(C)C[C@H]1C1=CC(=O)[C@@H]3[C@@]4(C)CC(Br)(Br)C(=O)C(C)(C)[C@@H]4CC[C@@]3(C)[C@]1(C)CC2	Active	Active	Active	Active	Active						
CC1(C)CC[C@]2(C(=O)O)CC[C@]3(C)C(=CC[C@@H]4[C@@]5(C)CC[C@H](O)C(C)(C)[C@@H]5CC[C@]43C)[C@@H]2C1 [OLEANOLIC_ACID]						> 30 µM	> 30 µM	> 30 µM	> 30 µM	> 30 µM	
CC(=O)[C@@H]1CC[C@]2(C(=O)O)CC[C@]3(C)[C@H](CC[C@@H]4[C@@]5(C)CC[C@H](O)C(C)(C)[C@@H]5CC[C@]43C)[C@@H]12 [PLATANIC ACID]						1.69 µM	1.54 µM	1.55 µM	1.5 µM	1.57 µM	
CC1(C)CC[C@]2(C(=O)O)CC[C@]3(C)[C@H](C(=O)C=C4[C@@]5(C)C=C(C#N)C(=O)C(C)(C)[C@@H]5CC[C@]43C)[C@@H]2C1 [BARDOXOLONE]											0.16 µM
C=C1C[C@]2(C)[C@H]3C(=O)C=C4[C@@H]5CC(C)(C)CC[C@]5(C(=O)OC)CC[C@@]4(C)[C@]3(C)CC[C@H]2C(C)(C)C1=O							17.9 µM		16.8 µM	15.5 µM	
COC(=O)[C@@]1(C)CC[C@]2(C)CC[C@]3(C)C(=CC(=O)[C@@H]4[C@@]5(C)CCC(=O)C(C)(C)[C@@H]5CC[C@]43C)[C@@H]2C1						26.7 µM	26.1 µM	16.7 µM	> 30 µM	20.5 µM	
COC(=O)[C@]12CC[C@@H](C)[C@H](C)[C@H]1C1=CC[C@@H]3[C@@]4(C)CC(Br)(Br)C(=O)C(C)(C)[C@@H]4CC[C@@]3(C)[C@]1(C)CC2	Active	Active	Active	Active	Active						
C=C1C[C@]2(C)[C@H]3C(=O)C=C4[C@@H]5[C@@H](C)[C@H](C)CC[C@]5(C(=O)OC)CC[C@@]4(C)[C@]3(C)CC[C@H]2C(C)(C)C1=O						3.16 µM	1.57 µM	4.68 µM	1.51 µM	1.62 µM	
COC(=O)[C@]12CC[C@@H](C)[C@H](C)[C@H]1C1=CC(=O)[C@@H]3[C@@]4(C)CC[C@H](O)C(C)(C)[C@@H]4CC[C@@]3(C)[C@]1(C)CC2						> 30 µM		> 30 µM	> 30 µM		
COC(=O)[C@]12CCC(C)(C)C[C@H]1C1=CC(=O)[C@@H]3[C@@]4(C)CC[C@H](O)C(C)(C)[C@@H]4CC[C@@]3(C)[C@]1(C)CC2						27.6 µM		28.7 µM	> 30 µM		
COC(=O)[C@@]1(C)CC[C@]2(C)CC[C@]3(C)C(=CC(=O)[C@@H]4[C@@]5(C)CC[C@H](O)C(C)(C)[C@@H]5CC[C@]43C)[C@@H]2C1						> 30 µM	> 30 µM	> 30 µM	> 30 µM	> 30 µM	
C=C1C[C@]2(C)[C@H]3C(=O)C=C4[C@@H]5C[C@@](C)(C(=O)OC)CC[C@]5(C)CC[C@@]4(C)[C@]3(C)CC[C@H]2C(C)(C)C1=O						> 30 µM	> 30 µM	0.74 µM	> 30 µM	> 30 µM	
C=C1C[C@]2(C)[C@H]3CC=C4[C@@H]5[C@@H](C)[C@H](C)CC[C@]5(C(=O)OC)CC[C@@]4(C)[C@]3(C)CC[C@H]2C(C)(C)C1=O						1.35 µM	2.93 µM	4.43 µM	2.16 µM	6.1 µM	
COC(=O)[C@]12CCC(C)(C)C[C@H]1C1=CC(=O)[C@@H]3[C@@]4(C)CCC(=O)C(C)(C)[C@@H]4CC[C@@]3(C)[C@]1(C)CC2								> 30 µM			
CC1(C)[C@@H](O)CC[C@]2(C)[C@H]3C(=O)C=C4[C@@H]5C[C@@](C)(C(=O)O)CC[C@]5(C)CC[C@@]4(C)[C@]3(C)CC[C@@H]12 [ENOXOLONE]						80.1 µM	82.8 µM	84.7 µM	83.9 µM	86.5 µM	
COC(=O)[C@]12CC[C@@H](C)[C@H](C)[C@H]1C1=CC[C@@H]3[C@@]4(C)C[C@H](C)C(=O)C(C)(C)[C@@H]4CC[C@@]3(C)[C@]1(C)CC2	inactive	inactive	inactive	inactive	inactive						
C=C1C[C@]2(C)[C@H]3C(=O)C=C4[C@@H]5C[C@@](C)(C(=O)OC)CC[C@]5(C)CC[C@@]4(C)[C@]3(C)CC[C@H]2C(C)(C)[C@H]1O	inactive	inactive	inactive	inactive	inactive						
COC(=O)[C@]12CC[C@@H](C)[C@H](C)[C@H]1C1=CC(=O)[C@@H]3[C@@]4(C)CC(Br)(Br)C(=O)C(C)(C)[C@@H]4CC[C@@]3(C)[C@]1(C)CC2	Active	Active	Active	Active	Active						
COC(=O)[C@]12CCC(C)(C)C[C@H]1C1=CC[C@@H]3[C@@]4(C)CC[C@H](O)C(C)(C)[C@@H]4CC[C@@]3(C)[C@]1(C)CC2 [METHYL OLEANOLATE]						> 30 µM		> 30 µM	> 30 µM		
COC(=O)[C@]12CC[C@@H](C)[C@H](C)[C@H]1C1=CC(=O)[C@@H]3[C@@]4(C)CCC(=O)C(C)(C)[C@@H]4CC[C@@]3(C)[C@]1(C)CC2						3.71 µM	3.83 µM	4.24 µM	3.71 µM	4.32 µM	
C[C@H]1[C@H](C)CC[C@]2(C(=O)O)CC[C@]3(C)C(=CC[C@@H]4[C@@]5(C)CC[C@H](O)C(C)(C)[C@@H]5CC[C@]43C)[C@H]12 [URSOLIC ACID]						10.6 µM	15.5 µM	12.7 µM	14.7 µM	13.5 µM	
COC(=O)[C@]12CC[C@@H](C)[C@H](C)[C@H]1C1=CC[C@@H]3[C@@]4(C)CC[C@H](O)C(C)(C)[C@@H]4CC[C@@]3(C)[C@]1(C)CC2 [METHYL URSOLATE]						> 30 µM		> 30 µM	> 30 µM		
C=C1C[C@]2(C)[C@H]3CC=C4[C@@H]5CC(C)(C)CC[C@]5(C(=O)OC)CC[C@@]4(C)[C@]3(C)CC[C@H]2C(C)(C)C1=O						> 30 µM	> 30 µM	> 30 µM	> 30 µM	> 30 µM	
